According to ChEMBL document CHEMBL1139419, “Quantitative structure-activity relationship studies on nitrofuranyl anti-tubercular agents” (2008):
≈ marks a conversion by molar mass, not a printed value.

Tested on: Mycobacterium tuberculosis
Experiment: Antitubercular activity against Mycobacterium tuberculosis H37Rv assessed as drug level causing 90% growth inhibition after 7 days by microbroth dilution method
Type: functional
Conditions: for MIC: Mycobacterium tuberculosis, H37Rv, 168 h
In short: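 Two-fold serial dilutions in 7H9 broth with 10% albumin-dextrose complex and 0.05% (v/v) Tween80, in round-bottom microtiter plates, with final concentrations starting at 200 μg/mL. Equal volume of H37Rv broth inoculum added. Incubated aerobically at 37°C for 7 days and read visually. MIC taken as the lowest concentration inhibiting 90% of growth relative to the no-drug control.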

Row | Structure (SMILES) | -logMIC | MIC [µg/mL]
1 | O=C(NCc1ccc(N2CCN(Cc3ccccc3)CC2)cc1)c1ccc([N+](=O)[O-])o1 | 2.4296 | 1.56 (≈ 3.71 µM)
2 | O=C(NCc1ccc(N2CCS(=O)(=O)CC2)cc1)c1ccc([N+](=O)[O-])o1 | 0.8801 | 50 (≈ 132 µM)
3 | O=C(NCc1ccc(N2CCCN(Cc3ccccc3)CC2)cc1)c1ccc([N+](=O)[O-])o1 | 3.0309 | 0.4 (≈ 0.921 µM)
4 | CC(C)(C)OC(=O)N1CCN(c2ccc(CNC(=O)c3ccc([N+](=O)[O-])o3)cn2)CC1 | 5.7318 | 0.0008 (≈ 0.00185 µM)
5 | CCOC(=O)N1CCN(c2ccc(CNC(=O)c3ccc([N+](=O)[O-])o3)cc2)CC1 | 4.8123 | 0.0062 (≈ 0.0154 µM)
6 | O=C(NCc1ccco1)c1ccc([N+](=O)[O-])o1 | 1.5774 | 6.25 (≈ 26.5 µM)
7 | CN1CCN(c2ccc3c(c2)CCN(C(=O)c2ccc([N+](=O)[O-])o2)C3)CC1 | 3.8697 | 0.05 (≈ 0.135 µM)
8 | O=C(NCc1ccc(C(F)(F)F)cc1)c1ccc([N+](=O)[O-])o1 | 3.7983 | 0.05 (≈ 0.159 µM)
9 | O=C(c1ccc([N+](=O)[O-])o1)N1CCC(Oc2ccc(OC(F)(F)F)cc2)CC1 | 5.6993 | 0.0008 (≈ 0.002 µM)
10 | NC1CCN(c2ccc(CNC(=O)c3ccc([N+](=O)[O-])o3)cc2)C1 (configuration not stated) | 2.6172 | 0.8 (≈ 2.42 µM)
11 | COC(=O)NC(=O)c1ccc([N+](=O)[O-])o1 | 2.7286 | 0.4 (≈ 1.87 µM)
